Data as given in ChEMBL document CHEMBL1123811, “gem-Diphosphonate and gem-phosphonate-phosphate compounds with specific high density lipoprotein inducing activity” (1987).

Legend:
Format in all cases: functional
Design in all cases: concentration or dose not given beside the values
Rattus norvegicus [1] = species on record: Rattus norvegicus; assay: Activity to induce the elevation of HDL(High Density Lipoproteins)-Cholesterol of male Wistar rats
Summary of the method: (§1)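 Wistar rats on normal diet; groups were vehicle control, an internal-standard diphosphonate, and test compounds. Dosed daily for 4 days; diphosphonates were dissolved in water or suspended in 1% (carboxymethyl)cellulose, 4 mL/kg. On day 5, after overnight fast, rats were killed under ether. EDTA plasma was assayed enzymatically for HDL-C after heparin-CaCl2 precipitation of VLDL/LDL, phospholipids, triglycerides and α/β-cholesterol ratio. Results are given as % of control.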

Rattus norvegicus [2] = species on record: Rattus norvegicus; assay: Activity to induce the elevation of triglycerides of male Wistar rats; summary of the method: as §1
Rattus norvegicus [3] = species on record: Rattus norvegicus; assay: Activity to induce the elevation of alpha/beta cholesterol ratio of male Wistar rats; summary of the method: as §1
Rattus norvegicus [4] = species on record: Rattus norvegicus; assay: Activity to induce the elevation of phospholipids of male Wistar rats; summary of the method: as §1

`CCOP(=O)(OCC)C(Cc1ccccc1)P(=O)(OCC)OCC` was tested, and the “HDL-cholesterol change relative to control (%)” value (Rattus norvegicus [1]) was 5%, the “Percent change in plasma triglycerides versus control” value (Rattus norvegicus [2]) was -47% and the “Percent change in alpha/beta cholesterol ratio versus control” value (Rattus norvegicus [3]) was 28%. The “Plasma phospholipids, % change versus control” value (Rattus norvegicus [4]) was 5%.

In the case of `COP(=O)(OC)C(O)(C(C)(C)Oc1ccc(Cl)cc1)P(=O)(OC)OC`, the “HDL-cholesterol change relative to control (%)” value (Rattus norvegicus [1]) is reported as 8%, the “Percent change in plasma triglycerides versus control” value (Rattus norvegicus [2]) is reported as -33% and the “Percent change in alpha/beta cholesterol ratio versus control” value (Rattus norvegicus [3]) is reported as -8%. For the same molecule, the “Plasma phospholipids, % change versus control” value (Rattus norvegicus [4]) was 26%.

`COP(=O)(OC)C(O)(c1ccc(F)cc1)P(=O)(OC)OC` was tested, and the “HDL-cholesterol change relative to control (%)” value (Rattus norvegicus [1]) was 23%, the “Percent change in plasma triglycerides versus control” value (Rattus norvegicus [2]) was 27% and the “Percent change in alpha/beta cholesterol ratio versus control” value (Rattus norvegicus [3]) was 64%. The “Plasma phospholipids, % change versus control” value (Rattus norvegicus [4]) was 3%.

`CCOP(=O)(OCC)C(CCCOc1ccccc1)P(=O)(OCC)OCC` was tested, and the “HDL-cholesterol change relative to control (%)” value (Rattus norvegicus [1]) was 16%, the “Percent change in plasma triglycerides versus control” value (Rattus norvegicus [2]) was 0% and the “Percent change in alpha/beta cholesterol ratio versus control” value (Rattus norvegicus [3]) was 37%. For the same molecule, the “Plasma phospholipids, % change versus control” value (Rattus norvegicus [4]) was 0%.

In the case of `COP(=O)(O)C(CCCc1ccccc1)P(=O)(O)OC` (centres undefined), the “HDL-cholesterol change relative to control (%)” value (Rattus norvegicus [1]) is reported as -9%, the “Percent change in plasma triglycerides versus control” value (Rattus norvegicus [2]) is reported as 9% and the “Percent change in alpha/beta cholesterol ratio versus control” value (Rattus norvegicus [3]) is reported as -23%. For the same molecule, the “Plasma phospholipids, % change versus control” value (Rattus norvegicus [4]) was 11%.

`COP(=O)(O)C(Cc1ccc(Cl)cc1)P(=O)(O)OC` (centres undefined) was tested, and the “HDL-cholesterol change relative to control (%)” value (Rattus norvegicus [1]) was 27%, the “Percent change in plasma triglycerides versus control” value (Rattus norvegicus [2]) was -30% and the “Percent change in alpha/beta cholesterol ratio versus control” value (Rattus norvegicus [3]) was -20%. For the same molecule, the “Plasma phospholipids, % change versus control” value (Rattus norvegicus [4]) was 6%.

With `COP(=O)(OC)C(O)(c1ccc(-c2ccccc2)cc1)P(=O)(OC)OC` the “HDL-cholesterol change relative to control (%)” value (Rattus norvegicus [1]) was 74%, the “Percent change in plasma triglycerides versus control” value (Rattus norvegicus [2]) was 5% and the “Percent change in alpha/beta cholesterol ratio versus control” value (Rattus norvegicus [3]) was 5%. The “Plasma phospholipids, % change versus control” value (Rattus norvegicus [4]) was 1%.

`O=P(O)(O)C(CCCc1ccccc1)P(=O)(O)O` was tested, and the “HDL-cholesterol change relative to control (%)” value (Rattus norvegicus [1]) was 3%, the “Percent change in plasma triglycerides versus control” value (Rattus norvegicus [2]) was 11% and the “Percent change in alpha/beta cholesterol ratio versus control” value (Rattus norvegicus [3]) was 14%. The “Plasma phospholipids, % change versus control” value (Rattus norvegicus [4]) was 12%.

In the case of `COP(=O)(OC)C(O)(c1ccc(Cl)cc1)P(=O)(OC)OC`, the “HDL-cholesterol change relative to control (%)” value (Rattus norvegicus [1]) is reported as 44%, the “Percent change in plasma triglycerides versus control” value (Rattus norvegicus [2]) is reported as 15% and the “Percent change in alpha/beta cholesterol ratio versus control” value (Rattus norvegicus [3]) is reported as 130%. For the same molecule, the “Plasma phospholipids, % change versus control” value (Rattus norvegicus [4]) was 19%.

In the case of `CCOP(=O)(OCC)C(Cc1ccc(Cl)cc1)P(=O)(OCC)OCC`, the “HDL-cholesterol change relative to control (%)” value (Rattus norvegicus [1]) is reported as 26%, the “Percent change in plasma triglycerides versus control” value (Rattus norvegicus [2]) is reported as 8% and the “Percent change in alpha/beta cholesterol ratio versus control” value (Rattus norvegicus [3]) is reported as 22%. For the same molecule, the “Plasma phospholipids, % change versus control” value (Rattus norvegicus [4]) was 23%.

For `COP(=O)(OC)OC(C(C)(C)Cc1ccc(Cl)cc1)P(=O)(OC)OC` (centres undefined), the “HDL-cholesterol change relative to control (%)” value (Rattus norvegicus [1]) was -30%, the “Percent change in plasma triglycerides versus control” value (Rattus norvegicus [2]) was -19% and the “Percent change in alpha/beta cholesterol ratio versus control” value (Rattus norvegicus [3]) was -38%. The “Plasma phospholipids, % change versus control” value (Rattus norvegicus [4]) was -27%.

With `CC(C)OP(=O)(OC(C)C)OC(c1ccc(Cl)cc1)P(=O)(OC(C)C)OC(C)C` (centres undefined) the “HDL-cholesterol change relative to control (%)” value (Rattus norvegicus [1]) was -34%, the “Percent change in plasma triglycerides versus control” value (Rattus norvegicus [2]) was -37% and the “Percent change in alpha/beta cholesterol ratio versus control” value (Rattus norvegicus [3]) was -46%. For the same molecule, the “Plasma phospholipids, % change versus control” value (Rattus norvegicus [4]) was -20%.

For `COP(=O)(OC)C(O)(c1ccc(C(=O)c2ccc(Cl)cc2)cc1)P(=O)(OC)OC`, the “HDL-cholesterol change relative to control (%)” value (Rattus norvegicus [1]) was 22%, the “Percent change in plasma triglycerides versus control” value (Rattus norvegicus [2]) was -16% and the “Percent change in alpha/beta cholesterol ratio versus control” value (Rattus norvegicus [3]) was 46%. The “Plasma phospholipids, % change versus control” value (Rattus norvegicus [4]) was 39%.

With `O=P(O)(O)C(CCCOc1ccccc1)P(=O)(O)O` the “HDL-cholesterol change relative to control (%)” value (Rattus norvegicus [1]) was -18%, the “Percent change in plasma triglycerides versus control” value (Rattus norvegicus [2]) was -7% and the “Percent change in alpha/beta cholesterol ratio versus control” value (Rattus norvegicus [3]) was -57%. The “Plasma phospholipids, % change versus control” value (Rattus norvegicus [4]) was -6%.

With `COP(=O)(OC)OC(C(C)(C)c1ccccc1)P(=O)(OC)OC` (centres undefined) the “HDL-cholesterol change relative to control (%)” value (Rattus norvegicus [1]) was 33%, the “Percent change in plasma triglycerides versus control” value (Rattus norvegicus [2]) was 36% and the “Percent change in alpha/beta cholesterol ratio versus control” value (Rattus norvegicus [3]) was 25%. The “Plasma phospholipids, % change versus control” value (Rattus norvegicus [4]) was 15%.

With `COP(=O)(OC)C(O)(c1ccc2ccccc2c1)P(=O)(OC)OC` the “HDL-cholesterol change relative to control (%)” value (Rattus norvegicus [1]) was 35%, the “Percent change in plasma triglycerides versus control” value (Rattus norvegicus [2]) was 24% and the “Percent change in alpha/beta cholesterol ratio versus control” value (Rattus norvegicus [3]) was 51%. The “Plasma phospholipids, % change versus control” value (Rattus norvegicus [4]) was 25%.
